# Laboratory results reported in ChEMBL document CHEMBL1250520, “Antitumor agents. 280. Multidrug resistance-selective desmosdumotin B analogues” (2010).
# pEC50: −log10 of the molar value. The source made the active and inactive calls. No cut-off for these calls is given here.
# How the values were obtained:
# KB = test: Anticancer activity against human KB cells after 3 days by SRB assay; type: functional; conditions: 72 h, read-out: ED50 (the source's name)
# How it was run: (§1)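 Cells seeded at 1500–7500 per well, compounds added from DMSO-diluted stock, grown 3 days in RPMI-1640 with 25mM HEPES, 0.25% sodium bicarbonate, 10% FBS and kanamycin. Attached cells fixed in cold 50% TCA, stained with 0.4% sulforhodamine B, absorbance read at 562 nm after dye solubilization. ED50 is the 50% growth-reduction concentration, averaged from at least three independent determinations.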
# [1] = Anticancer activity against human KBVIN cells after 3 days by SRB assay; type: functional; conditions: 72 h, read-out: ED50 (the source's name); how it was run: as §1
# [2] = Selectivity ratio of ED50 for human KB cells to ED50 for human KBVIN cells; type: functional
# How it was run: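 Ratio of KB ED50 to KB-VIN ED50. Both values come from a 3-day sulforhodamine B assay with absorbance read at 562 nm. Cells were seeded at 1500–7500 per well and dosed from DMSO-diluted stock. Each ED50 is the mean of at least three independent determinations.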
# [3] = Anticancer activity against human Hep3B cells after 3 days by SRB assay; type: functional, Hep 3B2; conditions: 72 h
# [4] = Anticancer activity against vincristine-resistant human Hep3B cells after 3 days by SRB assay; type: functional, Hep 3B2; conditions: 72 h
# Hep 3B2 = test: Selectivity ratio of GI50 for human Hep3B cells to ED50 vincristine-resistant Hep3B cells; type: functional
# KBVIN = test: Inhibition of Pgp efflux pump in human KBVIN cells by calcein AM assay; type: cell-based
# How it was run: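 KB-VIN cells, 10,000 per well, were grown 24 h in RPMI-1640 with 5% FBS. They were preincubated with compounds for 30 min at 37°C, then given fresh medium with 1 µM calcein-AM plus compounds for 30 min at 37°C in the dark. After cold PBS wash and hypotonic Tris-HCl lysis, fluorescence was read at Ex 494/Em 517 nm. Data pooled from two or more independent experiments.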
SMILES,pEC50 (KB),pEC50 [1],Ratio ED50 [2],GI50 [3],GI50 [4],RatioGI50 (Hep 3B2),inhibition (KBVIN)
CCC1=C(O)c2c(oc(-c3cc(C)ccc3F)cc2=O)C(CC)(CC)C1=O,4.33,5.49,15,–,–,–,–
CCC1=C(O)c2c(oc(-c3ccc(F)c(C)c3)cc2=O)C(CC)(CC)C1=O,4.39,5.79,24,–,–,–,–
CCC1=C(O)c2c(oc(-c3cc(C)c(O)c(C)c3)cc2=O)C(CC)(CC)C1=O,4.74,5.05,2,–,–,–,–
CCC1=C(O)c2c(oc(-c3cc(OC)c(OC)c(OC)c3)cc2=O)C(CC)(CC)C1=O,4.33,5.25,8,–,–,–,–
CCC1=C(O)c2c(oc(-c3ccc(C(C)C)cc3)cc2=O)C(CC)(CC)C1=O,5.09,5.97,–,–,–,–,–
CC[C@]1(O)C[C@H]2CN(CCc3c([nH]c4ccccc34)[C@@](C(=O)OC)(c3cc4c(cc3OC)N(C=O)[C@H]3[C@@](O)(C(=O)OC)[C@H](OC(C)=O)[C@]5(CC)C=CCN6CC[C@]43[C@@H]65)C2)C1 [VINCRISTINE],–,–,–,0.0029 µM,6.86 µM,–,–
CCC1=C(O)c2c(oc(-c3ccc(C)c(C)c3)cc2=O)C(CC)(CC)C1=O,4.45,6.15,50,–,–,–,–
CCC1=C(O)c2c(oc(-c3ccc(OC)c(Cl)c3)cc2=O)C(CC)(CC)C1=O,4.60,5.86,18,–,–,–,–
CCC1=C(O)c2c(oc(-c3ccc(OC)c(F)c3)cc2=O)C(CC)(CC)C1=O,4.57,7.00,250,–,–,–,–
CCC1=C(O)c2c(oc(-c3cccc(F)c3)cc2=O)C(CC)(CC)C1=O,< 4.25,5.51,>18,–,–,–,–
CCC1=C(O)c2c(oc(-c3ccc(OC(F)(F)F)cc3)cc2=O)C(CC)(CC)C1=O,4.44,5.00,4,–,–,–,–
CCC1=C(O)c2c(oc(-c3ccc(COC)cc3)cc2=O)C(CC)(CC)C1=O,< 4.28,5.47,15,–,–,–,–
CCC1=C(O)c2c(oc(-c3cccc(OC)c3OC)cc2=O)C(CC)(CC)C1=O,4.45,5.40,9,–,–,–,–
CCC1=C(O)c2c(oc(-c3ccc(F)cc3)cc2=O)C(CC)(CC)C1=O,4.48,5.73,18,–,–,–,–
CCC1=C(O)c2c(oc(-c3ccccc3OC)cc2=O)C(CC)(CC)C1=O,4.39,5.49,13,–,–,–,–
CCC1=C(O)c2c(oc(-c3cc(C)c(OC)cc3C)cc2=O)C(CC)(CC)C1=O,4.44,5.12,5,–,–,–,–
CCCOc1ccc(-c2cc(=O)c3c(o2)C(CC)(CC)C(=O)C(CC)=C3O)cc1,< 4.30,4.54,>2,–,–,–,–
CCC1=C(O)c2c(oc(-c3ccc(Br)cc3)cc2=O)C(CC)(CC)C1=O,< 4.32,4.80,3,–,–,–,–
CCC1=C(O)c2c(oc(-c3ccc(O)c(C)c3C)cc2=O)C(CC)(CC)C1=O,5.19,5.56,2,–,–,–,–
CCC1=C(O)c2c(oc(-c3ccc(OC)c(OC)c3OC)cc2=O)C(CC)(CC)C1=O,5.03,5.80,6,–,–,–,–
CCCc1ccc(-c2cc(=O)c3c(o2)C(CC)(CC)C(=O)C(CC)=C3O)cc1,< 4.28,4.92,>4,–,–,–,–
CCC1=C(O)c2c(oc(-c3ccc(C)cc3C)cc2=O)C(CC)(CC)C1=O,4.39,5.07,5,–,–,–,–
CCC1=C(O)c2c(oc(-c3cccc(OC(F)(F)F)c3)cc2=O)C(CC)(CC)C1=O,< 4.32,5.00,>5,–,–,–,–
CCOc1cccc(-c2cc(=O)c3c(o2)C(CC)(CC)C(=O)C(CC)=C3O)c1OCC,4.35,4.50,1.4,–,–,–,–
"CCC1=C(O)c2c(oc(-c3ccc(C)cc3)cc2=O)C(CC)(CC)C1=O [6,8,8-TRIETHYL-4-METHYL DESMOSDUMOTIN B]",4.41,7.10,460,7.31 µM,0.35 µM,21,Active
CCC1=C(O)c2c(oc(-c3ccc(C)c(Cl)c3)cc2=O)C(CC)(CC)C1=O,4.41,5.67,18,–,–,–,–
"CCC1=C(O)c2c(oc(-c3ccccc3C)cc2=O)C(CC)(CC)C1=O [6,8,8-TRIETHYL-2-METHYL DESMOSDUMOTIN B]",4.39,5.62,17,–,–,–,–
CCC1=C(O)c2c(oc(-c3ccc(C)c(F)c3)cc2=O)C(CC)(CC)C1=O,4.55,5.53,10,–,–,–,–

SMILES,pEC50 (KB),pEC50 [1],Ratio ED50 [2],GI50 [3],GI50 [4],RatioGI50 (Hep 3B2),inhibition (KBVIN)
CCC1=C(O)c2c(oc(-c3ccc(C(F)(F)F)cc3)cc2=O)C(CC)(CC)C1=O,4.45,4.99,3.5,–,–,–,–
CCC1=C(O)c2c(oc(-c3ccc(O)c(O)c3)cc2=O)C(CC)(CC)C1=O,5.00,5.27,2,–,–,–,–
CC(=O)O[C@H]1C(=O)[C@@]2(C)[C@H]([C@H](OC(=O)c3ccccc3)[C@]3(O)C[C@H](OC(=O)[C@H](O)[C@@H](NC(=O)c4ccccc4)c4ccccc4)C(C)=C1C3(C)C)[C@]1(OC(C)=O)CO[C@@H]1C[C@@H]2O [PACLITAXEL],–,–,–,0.0004 µM,16.2 µM,–,–
CCC1=C(O)c2c(oc(-c3ccc(SC)cc3)cc2=O)C(CC)(CC)C1=O,< 4.28,5.86,>38,–,–,–,–
CCC1=C(O)c2c(oc(-c3ccc(CBr)cc3)cc2=O)C(CC)(CC)C1=O,< 4.33,4.55,>2,–,–,–,–
CCC1=C(O)c2c(oc(-c3ccc(OC)cc3C)cc2=O)C(CC)(CC)C1=O,4.68,5.58,8,–,–,–,–
"CCC1=C(O)c2c(oc(-c3ccc(CC)cc3)cc2=O)C(CC)(CC)C1=O [6,8,8-TRIETHYL-4-ETHYL DESMOSDUMOTIN B]",4.66,7.15,320,6.09 µM,0.72 µM,8.5,Active
CCC1=C(O)c2c(oc(-c3cc(C)ccc3C)cc2=O)C(CC)(CC)C1=O,4.84,5.47,4,–,–,–,–
CCCCc1ccc(-c2cc(=O)c3c(o2)C(CC)(CC)C(=O)C(CC)=C3O)cc1,3.96,4.43,3,–,–,–,–
CCC1=C(O)c2c(oc(-c3cc(C)cc(C)c3)cc2=O)C(CC)(CC)C1=O,4.34,6.35,100,–,–,–,–
CCC1=C(O)c2c(oc(-c3cc(OC)cc(OC)c3)cc2=O)C(CC)(CC)C1=O,4.34,5.49,14,–,–,–,–
CCC1=C(O)c2c(oc(-c3ccc(OC)c(OC)c3)cc2=O)C(CC)(CC)C1=O,4.83,6.00,15,–,–,–,–
CCC1=C(O)c2c(oc(-c3ccccc3C(F)(F)F)cc2=O)C(CC)(CC)C1=O,4.34,4.37,1,–,–,–,–
CCC1=C(O)c2c(oc(-c3ccc(OC)c(C)c3)cc2=O)C(CC)(CC)C1=O,4.55,7.00,273,–,–,–,–
CCC1=C(O)c2c(oc(-c3cccc(C(F)(F)F)c3)cc2=O)C(CC)(CC)C1=O,4.45,5.27,6.6,–,–,–,–
CCC1=C(O)c2c(oc(-c3cccc(C)c3C)cc2=O)C(CC)(CC)C1=O,5.51,6.07,4,–,–,–,–
CCC1=C(O)c2c(oc(-c3ccc(C(C)(C)C)cc3)cc2=O)C(CC)(CC)C1=O,4.53,4.76,2,–,–,–,–
CCC1=C(O)c2c(oc(-c3cccc(C)c3)cc2=O)C(CC)(CC)C1=O,4.30,5.43,14,–,–,–,–
CCOc1ccc(-c2cc(=O)c3c(o2)C(CC)(CC)C(=O)C(CC)=C3O)cc1,< 4.28,5.12,>7,–,–,–,–
CCC1=C(O)c2c(oc(-c3ccc(OC)cc3)cc2=O)C(CC)(CC)C1=O,4.75,6.17,26,–,–,–,–
CCC1=C(O)c2c(oc(-c3ccc(O)cc3)cc2=O)C(CC)(CC)C1=O,4.69,4.69,1,–,–,–,–
CCC1=C(O)c2c(oc(-c3cc(OC)ccc3OC)cc2=O)C(CC)(CC)C1=O,5.06,5.60,4,–,–,–,–
CCC1=C(O)c2c(oc(-c3cccc(OC)c3)cc2=O)C(CC)(CC)C1=O,4.88,5.91,11,–,–,–,–
CCC1=C(O)c2c(oc(-c3ccccc3F)cc2=O)C(CC)(CC)C1=O,< 4.25,5.41,>14,–,–,–,–
CCC1=C(O)c2c(oc(-c3cc(C)c(C)cc3C)cc2=O)C(CC)(CC)C1=O,5.09,5.36,2,–,–,–,–
CCC1=C(O)c2c(oc(-c3ccc(OC)c(C)c3C)cc2=O)C(CC)(CC)C1=O,5.27,6.55,20,–,–,–,–
CCC1=C(O)c2c(oc(-c3cc(Cl)c(OC)c(OC)c3)cc2=O)C(CC)(CC)C1=O,4.66,5.08,3,–,–,–,–
